According to ChEMBL document CHEMBL5724801, “EUbOPEN Chemogenomics Library - Multiplex” (2024):
“And” between values parts separate entries of the source, which are not always exact repeats. Identical values can stand only once.

Test system: U2OS
Experiment: Multiplex assay against U2OS
Format: toxicity, cell-based
Conditions: human
Outline: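 Values for tubulin, mitochondrial-mass and membrane-permeability phenotypes are per cents of cells with healthy nuclei. These cells were identified by CellPathfinder machine-learning gating of live cells that had been stained at seeding with Hoechst33342, BioTracker Green Microtubule Cytoskeleton Dye, MitoTracker Red and Annexin V Alexa Fluor 680 and imaged on a CQ1 microscope at 37°C and 5% CO2 after compound addition. The gating first set Hoechst high-intensity objects apart from normal cells, then split normal cells into healthy, pyknosed or fragmented nuclei, and pyknosed cells into mitotic or apoptotic.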

[1] = 12 h, 1 µM, compound concentration 1 uM
[2] = 12 h, 10 µM, compound concentration 10 uM
[3] = 24 h, 1 µM, compound concentration 1 uM
[4] = 24 h, 10 µM, compound concentration 10 uM
[5] = 48 h, 1 µM, compound concentration 1 uM
[6] = 48 h, 10 µM, compound concentration 10 uM

## CSc1ccccc1N1CCN(CCCCCC(=O)NC2CCCc3ccccc32)CC1.Cl (stereo not given)
[1]
  Population Apoptotic (%): 62% and 36%
  Population Fragmented Nuclei (%): 22% and 24%
  Population Healthy Nuclei (%): 61% and 63%
  Population Hoechst High Intensity Objects (%): 9% and 3%
  Population Membrane Permeable-Phenotype (%): 73% and 51%
  Population Mitochondria Different-Phenotype (%): 71% and 85%
  Population Mitotic Cells (%): 37% and 63%
  Population Normal (%): 90% and 96%
  Population Pyknosed Nuclei (%): 15% and 11%
  Population Tubulin-Different-Phenotype (%): 88% and 72%
  Total Cell Count: 222 and 101
[2]
  Population Apoptotic (%): 70% and 84%
  Population Fragmented Nuclei (%): 41% and 23%
  Population Healthy Nuclei (%): 39% and 55%
  Population Hoechst High Intensity Objects (%): 8% and 4%
  Population Membrane Permeable-Phenotype (%): 67% and 60%
  Population Mitochondria Different-Phenotype (%): 90% and 92%
  Population Mitotic Cells (%): 29% and 16%
  Population Normal (%): 91% and 95%
  Population Pyknosed Nuclei (%): 18% and 21%
  Population Tubulin-Different-Phenotype (%): 96% and 98%
  Total Cell Count: 221 and 125
[3]
  Population Apoptotic (%): 54% and 58%
  Population Fragmented Nuclei (%): 22% and 25%
  Population Healthy Nuclei (%): 60% and 58%
  Population Hoechst High Intensity Objects (%): 6% and 2%
  Population Membrane Permeable-Phenotype (%): 63% and 46%
  Population Mitochondria Different-Phenotype (%): 63% and 74%
  Population Mitotic Cells (%): 45% and 41%
  Population Normal (%): 94% and 97%
  Population Pyknosed Nuclei (%): 17% and 15%
  Population Tubulin-Different-Phenotype (%): 75% and 63%
  Total Cell Count: 250 and 111
[4]
  Population Apoptotic (%): 89% and 94%
  Population Fragmented Nuclei (%): 44% and 19%
  Population Healthy Nuclei (%): 28% and 44%
  Population Hoechst High Intensity Objects (%): 6% and 10%
  Population Membrane Permeable-Phenotype (%): 79% and 90%
  Population Mitochondria Different-Phenotype (%): 81% and 56%
  Population Mitotic Cells (%): 10% and 5%
  Population Normal (%): 93% and 89%
  Population Pyknosed Nuclei (%): 26% and 37%
  Population Tubulin-Different-Phenotype (%): 91% and 97%
  Total Cell Count: 219 and 112
[5]
  Population Apoptotic (%): 64% and 95%
  Population Fragmented Nuclei (%): 25% and 28%
  Population Healthy Nuclei (%): 53% and 52%
  Population Hoechst High Intensity Objects (%): 8% and 5%
  Population Membrane Permeable-Phenotype (%): 42% and 41%
  Population Mitochondria Different-Phenotype (%): 56% and 63%
  Population Normal (%): 91% and 94%
  Population Pyknosed Nuclei (%): 21% and 18%
  Population Tubulin-Different-Phenotype (%): 50% and 44%
  Total Cell Count: 272 and 137
[6]
  Population Apoptotic (%): 98% and 100%
  Population Fragmented Nuclei (%): 43% and 25%
  Population Healthy Nuclei (%): 18% and 20%
  Population Hoechst High Intensity Objects (%): 15% and 11%
  Population Membrane Permeable-Phenotype (%): 77% and 85%
  Population Mitochondria Different-Phenotype (%): 33% and 45%
  Population Mitotic Cells (%): 1% and 0%
  Population Normal (%): 84% and 88%
  Population Pyknosed Nuclei (%): 38% and 54%
  Population Tubulin-Different-Phenotype (%): 75% and 95%
  Total Cell Count: 232 and 109
